Reference: ChEMBL document CHEMBL1155210, “The discovery of tertiary-amine LXR agonists with potent cholesterol efflux activity in macrophages” (Bioorg Med Chem Lett, 2009)
pEC50, pKi: −log10 of the molar value.

Key:
RAW264.7 [1] = assay: Induction of [3H]cholesterol efflux in mouse RAW264.7 cells loaded with acetylated-LDL after 24 hrs; assay type: functional, cell-based
How it was run: (§1)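 Mouse RAW 264.7 macrophages were grown overnight, then loaded for 24 h with acetylated LDL (final 50 µg/mL) plus 3H-cholesterol (5 µCi/mL). Cells were washed and held 24 h in serum-free, phenol red-free medium with 1% fatty acid-free BSA and compound in DMSO. Efflux then ran 24 h into medium with 0.1% BSA, 5 µg/mL apoA-I and fresh compound. Filtered medium and NaOH cell lysate were counted by scintillation.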

[2] = target: T1, Oxysterols receptor LXR-alpha (Homo sapiens, UniProt Q13133); assay: Agonist activity at human LXRalpha assessed as association of SRC1 to LXRalpha ligand binding domain by FRET based cell-free ligand sensing assay
T1 sequence (Q13133 whole entry): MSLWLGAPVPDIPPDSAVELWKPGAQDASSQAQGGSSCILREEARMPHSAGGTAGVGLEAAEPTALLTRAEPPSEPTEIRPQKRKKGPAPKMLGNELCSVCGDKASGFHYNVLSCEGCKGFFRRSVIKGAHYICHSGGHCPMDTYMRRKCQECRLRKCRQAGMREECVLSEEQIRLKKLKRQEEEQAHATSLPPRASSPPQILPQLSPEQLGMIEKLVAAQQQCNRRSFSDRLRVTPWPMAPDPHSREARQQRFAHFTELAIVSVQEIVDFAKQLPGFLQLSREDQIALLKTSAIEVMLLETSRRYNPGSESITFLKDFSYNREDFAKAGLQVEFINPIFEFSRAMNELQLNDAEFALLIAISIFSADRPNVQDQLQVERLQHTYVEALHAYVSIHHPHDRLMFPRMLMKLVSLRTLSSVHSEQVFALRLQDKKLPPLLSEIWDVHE
How it was run: (§2)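 Cell-free FRET ligand-sensing assay measuring ligand-dependent recruitment of a 24-amino-acid steroid receptor coactivator 1 (SRC1) fragment to the LXR ligand-binding domain. Percent efficacy is expressed against the maximal agonist response of the reference agonist. Values are means of at least two experiments, standard deviation ≤10%.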

[3] = target: Oxysterols receptor LXR-beta (Homo sapiens) (UniProt P55055); assay: Agonist activity at human LXRbeta assessed as association of SRC1 to LXRbeta ligand binding domain by FRET based cell-free ligand sensing assay relative to 2-(3-(3-((2-chloro-3-(trifluoromethyl)benzyl)(2,2-diphenylethyl)amino)propoxy)phenyl)acetic acid; set-up: concentration or dose not given beside the values
[4] = target: T2, Oxysterols receptor LXR-beta (Homo sapiens, UniProt P55055); assay: Agonist activity at human LXRbeta assessed as association of SRC1 to LXRbeta ligand binding domain by FRET based cell-free ligand sensing assay; how it was run: as §2
T2 sequence (P55055 whole entry): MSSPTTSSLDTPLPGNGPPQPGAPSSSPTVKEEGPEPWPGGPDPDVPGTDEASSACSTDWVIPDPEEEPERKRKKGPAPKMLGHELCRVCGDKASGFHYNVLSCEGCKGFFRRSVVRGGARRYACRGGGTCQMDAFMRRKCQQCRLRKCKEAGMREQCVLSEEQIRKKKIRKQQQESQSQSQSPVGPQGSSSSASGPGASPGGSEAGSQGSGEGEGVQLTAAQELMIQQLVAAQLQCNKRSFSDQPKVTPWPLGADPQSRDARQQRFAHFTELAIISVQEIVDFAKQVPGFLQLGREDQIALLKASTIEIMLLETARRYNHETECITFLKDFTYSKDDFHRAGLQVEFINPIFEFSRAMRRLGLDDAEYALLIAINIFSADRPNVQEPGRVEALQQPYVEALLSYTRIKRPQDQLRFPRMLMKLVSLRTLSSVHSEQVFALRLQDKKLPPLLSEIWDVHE

[5] = target: T3, Oxysterols receptor LXR-alpha (Homo sapiens) (UniProt Q13133); assay: Agonist activity at human LXRalpha assessed as association of SRC1 to LXRalpha ligand binding domain by FRET based cell-free ligand sensing assay relative 2-(3-(3-((2-chloro-3-(trifluoromethyl)benzyl)(2,2-diphenylethyl)amino)propoxy)phenyl)acetic acid; how it was run: as §2
T3 sequence (whole entry): T1 sequence (Q13133 whole entry)

[6] = target: T4, Nuclear receptor subfamily 1 group I member 2 (Homo sapiens, UniProt O75469); assay: Binding affinity to PXR by scintillation proximity binding assay
T4 sequence (O75469 whole entry): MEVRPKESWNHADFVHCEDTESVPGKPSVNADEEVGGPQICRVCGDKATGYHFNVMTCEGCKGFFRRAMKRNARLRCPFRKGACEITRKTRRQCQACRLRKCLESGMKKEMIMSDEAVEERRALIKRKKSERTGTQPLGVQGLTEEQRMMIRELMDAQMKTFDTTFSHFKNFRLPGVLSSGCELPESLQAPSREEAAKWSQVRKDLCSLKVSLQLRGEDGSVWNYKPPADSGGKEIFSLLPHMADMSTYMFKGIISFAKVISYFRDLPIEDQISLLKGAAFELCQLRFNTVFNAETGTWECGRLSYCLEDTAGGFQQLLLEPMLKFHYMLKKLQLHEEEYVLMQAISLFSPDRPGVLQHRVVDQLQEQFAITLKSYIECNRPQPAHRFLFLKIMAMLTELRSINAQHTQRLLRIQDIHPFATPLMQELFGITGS

Macrophage [7] = assay: Increase in ABCG1 gene expression in human primary macrophages; assay type: functional, cell-based
Macrophage [8] = assay: Increase in ABCA1 gene expression in human primary macrophages; assay type: functional, cell-based
RAW264.7 [9] = assay: Induction of [3H]cholesterol efflux in mouse RAW264.7 cells loaded with acetylated-LDL after 24 hrs relative to 2-(3-(3-((2-chloro-3-(trifluoromethyl)benzyl)(2,2-diphenylethyl)amino)propoxy)phenyl)acetic acid; assay type: functional; how it was run: as §1
Macrophage [10] = assay: Increase in ABCG1 gene expression in human primary macrophages at 100 nM relative to control; assay type: functional
Macrophage [11] = assay: Increase in ABCG1 gene expression in human primary macrophages at 30 nM relative to control; assay type: functional
Macrophage [12] = assay: Increase in SREBP1 gene expression in human primary macrophages at 100 nM relative to control; assay type: functional
Macrophage [13] = assay: Increase in ABCA1 gene expression in human primary macrophages at 100 nM relative to control; assay type: functional
Macrophage [14] = assay: Increase in ABCA1 gene expression in human primary macrophages at 30 nM relative to control; assay type: functional
[15] = Oral bioavailability in Sprague-Dawley rat at 4.5 mg/kg; assay type: ADME, organism-based; conditions: in vivo
How it was run: (§3)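 Pharmacokinetics were measured after an intravenous dose of 2.6 mg/kg and an oral dose of 4.5 mg/kg. Oral half-life and oral bioavailability (F%) are reported as mean ± deviation.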

[16] = Half life in Sprague-Dawley rat at 2.6 mg/kg, iv; assay type: ADME, organism-based; set-up: dose 2.6 mg/kg, route intravenous; conditions: in vivo
[17] = Half life in Sprague-Dawley rat at 4.5 mg/kg, po; assay type: ADME, organism-based; set-up: dose 4.5 mg/kg, route oral; conditions: in vivo; how it was run: as §3
[18] = Cmax in Sprague-Dawley rat at 2.6 mg/kg, iv; assay type: ADME, organism-based; set-up: dose 2.6 mg/kg, route intravenous; conditions: in vivo
[19] = Plasma clearance in Sprague-Dawley rat at 2.6 mg/kg, iv; assay type: ADME, organism-based; set-up: dose 2.6 mg/kg, route intravenous
[20] = Volume of distribution at steady state in Sprague-Dawley rat at 2.6 mg/kg, iv; assay type: ADME, organism-based; set-up: dose 2.6 mg/kg, route intravenous; conditions: in vivo, read-out: Vdss

## C[C@H](CCN(Cc1cccc(C(F)(F)F)c1Cl)CC(c1ccccc1)c1ccccc1)Oc1cccc(CC(=O)O)c1
RAW264.7 [1]
  pEC50: 7.47
[2]
  pEC50: 6.70
[3]
  Activity: 76%
[4]
  pEC50: 7.39
[5]
  Activity: 78%
[6]
  pKi: < 5.00

## O=C(O)Cc1ccc2cc(CCN(Cc3cccc(C(F)(F)F)c3Cl)CC(c3ccccc3)c3ccccc3)oc2c1
[2]
  pEC50: 6.48
[3]
  Activity: 75%
[4]
  pEC50: 7.20
[5]
  Activity: 53%

## CC(C)(C(=O)O)c1cccc(OCCCN(Cc2cccc(C(F)(F)F)c2Cl)CC(c2ccccc2)c2ccccc2)c1
Macrophage [7]
  Activity: Dose-dependent effect
RAW264.7 [1]
  pEC50: 8.15
Macrophage [8]
  Activity: Dose-dependent effect
RAW264.7 [9]
  fold change (FC): 2
Macrophage [10]
  fold change (FC): 11.2
[2]
  pEC50: 7.37
[3]
  Activity: 95%
Macrophage [11]
  fold change (FC): 7.5
[4]
  pEC50: 7.82
[5]
  Activity: 100%
Macrophage [12]
  fold change (FC): 5.8
Macrophage [13]
  fold change (FC): 4
Macrophage [14]
  fold change (FC): 3

## C[C@H](CCOc1cccc(CC(=O)O)c1)N(Cc1cccc(C(F)(F)F)c1Cl)CC(c1ccccc1)c1ccccc1 [ABEQUOLIXRON]
[15]
  bioavailability: 71%
Macrophage [7]
  Activity: Dose-dependent effect
RAW264.7 [1]
  pEC50: 7.77
Macrophage [8]
  Activity: Dose-dependent effect
RAW264.7 [9]
  fold change (FC): 2
[16]
  half-life: 1.82 h
Macrophage [10]
  fold change (FC): 8
[2]
  pEC50: 7.13
[17]
  half-life: 2.4 h
[3]
  Activity: 89%
Macrophage [11]
  fold change (FC): 4.2
[4]
  pEC50: 7.60
[5]
  Activity: 100%
Macrophage [12]
  fold change (FC): 5.5
[18]
  Cmax: 2130 ng/mL
Macrophage [13]
  fold change (FC): 6.3
Macrophage [14]
  fold change (FC): 3.6
[19]
  clearance: 23.7 mL/min/kg
[20]
  Vd: 1.9 L/kg
[6]
  pKi: < 5.00

## C[C@H](CCOc1cccc(C(C)(C)C(=O)O)c1)N(Cc1cccc(C(F)(F)F)c1Cl)CC(c1ccccc1)c1ccccc1
RAW264.7 [1]
  pEC50: > 8.52
RAW264.7 [9]
  fold change (FC): 2
[2]
  pEC50: 8.05
[3]
  Activity: 100%
[4]
  pEC50: 7.96
[5]
  Activity: 100%

## CC(C(=O)O)c1cccc(OCCCN(Cc2cccc(C(F)(F)F)c2Cl)CC(c2ccccc2)c2ccccc2)c1 (stereo not given)
RAW264.7 [1]
  pEC50: 7.82
RAW264.7 [9]
  fold change (FC): 2
[2]
  pEC50: 7.34
[3]
  Activity: 90%
[4]
  pEC50: 7.82
[5]
  Activity: 100%

## C[C@@H](CCOc1cccc(CC(=O)O)c1)N(Cc1cccc(C(F)(F)F)c1Cl)CC(c1ccccc1)c1ccccc1
RAW264.7 [1]
  pEC50: 7.27
[2]
  pEC50: 6.68
[3]
  Activity: 80%
[4]
  pEC50: 7.06
[5]
  Activity: 91%

## C[C@@H](COc1cccc(CC(=O)O)c1)CN(Cc1cccc(C(F)(F)F)c1Cl)CC(c1ccccc1)c1ccccc1
RAW264.7 [1]
  pEC50: 7.12
[2]
  pEC50: 6.55
[3]
  Activity: 70%
[4]
  pEC50: 7.07
[5]
  Activity: 67%

## O=C(O)Cc1cccc(OCCCN(Cc2cccc(C(F)(F)F)c2Cl)CC(c2ccccc2)c2ccccc2)c1
Macrophage [7]
  Activity: Dose-dependent effect
RAW264.7 [1]
  pEC50: 7.54
Macrophage [8]
  Activity: Dose-dependent effect
Macrophage [10]
  fold change (FC): 5.4
[2]
  pEC50: 6.70
Macrophage [11]
  fold change (FC): 3.2
Macrophage [12]
  fold change (FC): 4.1
Macrophage [13]
  fold change (FC): 3.1
Macrophage [14]
  fold change (FC): 2
[6]
  pKi: 5.70

## O=C(O)Cc1ccc2oc(CCN(Cc3cccc(C(F)(F)F)c3Cl)CC(c3ccccc3)c3ccccc3)cc2c1
[2]
  pEC50: 6.52
[3]
  Activity: 26%
[4]
  pEC50: 6.84
[5]
  Activity: 20%

## CCC(CC)(C(=O)O)c1cccc(OCCCN(Cc2cccc(C(F)(F)F)c2Cl)CC(c2ccccc2)c2ccccc2)c1
[2]
  pEC50: 6.42
[3]
  Activity: 68%
[4]
  pEC50: 6.76
[5]
  Activity: 69%

## C[C@@H](CCN(Cc1cccc(C(F)(F)F)c1Cl)CC(c1ccccc1)c1ccccc1)Oc1cccc(CC(=O)O)c1
[2]
  pEC50: 6.44
[3]
  Activity: 59%
[4]
  pEC50: 6.84
[5]
  Activity: 39%

## O=C(O)C1CCCc2c(OCCCN(Cc3cccc(C(F)(F)F)c3Cl)CC(c3ccccc3)c3ccccc3)cccc21 (racemic)
Macrophage [7]
  Activity: Dose-dependent effect
RAW264.7 [1]
  pEC50: 7.74
Macrophage [8]
  Activity: Dose-dependent effect
RAW264.7 [9]
  fold change (FC): 2
Macrophage [10]
  fold change (FC): 3.6
[2]
  pEC50: 7.25
[3]
  Activity: 100%
Macrophage [11]
  fold change (FC): 2
[4]
  pEC50: 7.59
[5]
  Activity: 100%
Macrophage [12]
  fold change (FC): 2.6
Macrophage [13]
  fold change (FC): 2.6
Macrophage [14]
  fold change (FC): 1.4
